Measurements taken from ChEMBL document CHEMBL1287740, “Synthesis and bio-evaluation of alkylaminoaryl phenyl cyclopropyl methanones as antitubercular and antimalarial agents” (Bioorg Med Chem, 2010).
Converted amounts (≈) assume the structure as drawn. The source made the active and inactive calls. The rule behind the calls is not given here.

What was measured:
[1] = tested on: Plasmodium falciparum; experiment: Antimalarial activity against Plasmodium falciparum 3D7 assessed as maturation of schizonts after 24 to 32 hrs by microdilution method; assay type: functional
Method in brief: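 P. falciparum 3D7 (chloroquine sensitive); twofold serial dilutions in complete RPMI 1640 from 10 mg/ml DMSO stocks, parasitized RBCs added (final hematocrit 3–4%, 1.0–2.0% parasitaemia, >95% rings). Incubated 24–32 h at 37 °C with 5% CO2. Thin smears stained with 15% Giemsa; schizont maturation scored against controls to give MIC.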

[2] = Selectivity index, ratio of CC50 for african green monkey (Cercopithecus aethiops) Vero cells to IC50 for Plasmodium falciparum 3D7; assay type: functional
Method in brief: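 Ratio of Vero CC50 (resazurin fluorescence after 72 h exposure) to P. falciparum 3D7 IC50 (radiolabelled hypoxanthine uptake; 24 h compound exposure, then 48 h with label).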

[3] = tested on: Mycolicibacterium aurum; experiment: Inhibition of type II fatty acid biosynthesis pathway in Mycobacterium aurum at 50 uM after 12 hrs by lacZ reporter assay relative to untreated control; assay type: functional
Method in brief: (§1)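 Recombinant M. aurum lacZ reporter strains (kasA promoter or hsp60 promoter) grown in Sauton's medium with kanamycin at 37 °C to 0.5 OD600, diluted to 0.04–0.05 OD, equilibrated 2 h, then treated 12 h at 37 °C (10, 25, 50, 75 µM). Cells sonicated in PBS pH 7.2 and protein normalized by Bradford. β-gal measured with ONPG (4 mg/ml), 30 min at 37 °C, stopped with Na2CO3, OD 410 nm. Triplicates, relative to untreated control.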

[4] = Cytotoxicity against african green monkey Vero cells after 72 hrs; assay type: cell-based; conditions: chlorocebus sabaeus
Method in brief: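 Vero (C1008 monkey kidney) cells grown in MEM + 15% FBS, 5% CO2, 37 °C. Trypsinized cells at 1 × 10^5 cells/ml seeded and allowed to adhere overnight, then exposed to serial compound dilutions for 72 h. Resazurin added and fluorescence read after 4 h.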

[5] = tested on: Plasmodium falciparum; experiment: Antimalarial activity against Plasmodium falciparum 3D7 assessed as radiolabeled hypoxanthine uptake after 48 hrs by scintillation counting; assay type: functional, organism-based; conditions: 3D7, 48 h
Method in brief: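 Chloroquine-sensitive P. falciparum 3D7 asynchronous culture at 0.5% parasitaemia and 1.5% hematocrit, exposed to compounds for 24 h at 37 °C in CO2. Radiolabelled hypoxanthine (0.5 µCi/well) then added and incubation continued 48 h. Cells harvested onto filter paper, and radioactivity counted by scintillation β-counter. IC50 derived from hypoxanthine uptake.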

[6] = tested on: Mycolicibacterium aurum; experiment: Inhibition of type II fatty acid biosynthesis pathway in Mycobacterium aurum at 25 uM after 12 hrs by lacZ reporter assay relative to untreated control; assay type: functional; method in brief: as §1
[7] = tested on: Mycobacterium tuberculosis; experiment: Antimicrobial activity against Mycobacterium tuberculosis H37Rv after 30 days by agar microdilution method; assay type: functional
Method in brief: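 Twofold dilutions of compound in DMSO incorporated into Middlebrook 7H10 medium with OADC supplement in slanted tubes, preincubated 37 °C for 24 h, then streaked with H37Rv harvested from L-J medium into 0.85% saline with 0.05% Tween-80 (5 × 10^5 bacilli per tube). Incubated at 37 °C; MIC = lowest concentration giving complete inhibition of colonies versus drug-free control.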

[8] = tested on: Mycolicibacterium aurum; experiment: Inhibition of type II fatty acid biosynthesis pathway in recombinant Mycobacterium aurum carrying hsp60 promoter assessed as cell viability at 50 uM after 12 hrs by lacZ reporter assay relative to untreated control; assay type: functional
Method in brief: (§2)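 M. aurum (recombinant reporter strains) grown in Sauton's medium with 0.05% Tween-80 and kanamycin to 0.6 OD600, diluted to 0.05 OD. 1 × 10^5 cells inoculated into 5 ml medium with varying compound concentrations, grown 12 h at 37 °C with shaking. Viable cells counted by 10-fold serial dilution plating on nutrient agar-Tween-kanamycin. % inhibition calculated with untreated colony count taken as 100%.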

[9] = tested on: Mycolicibacterium aurum; experiment: Inhibition of type II fatty acid biosynthesis pathway in recombinant Mycobacterium aurum carrying hsp60 promoter assessed as cell viability at 75 uM after 12 hrs by lacZ reporter assay relative to untreated control; assay type: functional; method in brief: as §2
[10] = tested on: Mycolicibacterium aurum; experiment: Inhibition of type II fatty acid biosynthesis pathway in Mycobacterium aurum at 10 to 50 uM after 12 hrs by lacZ reporter assay relative to untreated control; assay type: functional, organism-based; method in brief: as §1
[11] = tested on: Mycolicibacterium aurum; experiment: Inhibition of type II fatty acid biosynthesis pathway in recombinant Mycobacterium aurum carrying hsp60 promoter assessed as cell viability at 25 uM after 12 hrs by lacZ reporter assay relative to untreated control; assay type: functional; method in brief: as §2
[12] = tested on: Mycolicibacterium aurum; experiment: Inhibition of type II fatty acid biosynthesis pathway in recombinant Mycobacterium aurum carrying hsp60 promoter assessed as beta-galactosidase activity at 14 uM after 12 hrs by lacZ reporter assay relative to untreated control; assay type: functional, organism-based
[13] = tested on: Mycolicibacterium aurum; experiment: Inhibition of type II fatty acid biosynthesis pathway in recombinant Mycobacterium aurum carrying hsp60 promoter assessed as cell viability at 10 uM after 12 hrs by lacZ reporter assay relative to untreated control; assay type: functional; method in brief: as §2
[14] = tested on: Mycolicibacterium aurum; experiment: Inhibition of type II fatty acid biosynthesis pathway in recombinant Mycobacterium aurum carrying hsp60 promoter assessed as beta-galactosidase activity at 10 to 50 uM after 12 hrs by lacZ reporter assay relative to untreated control; assay type: functional, organism-based; method in brief: as §1
[15] = tested on: Mycolicibacterium aurum; experiment: Inhibition of type II fatty acid biosynthesis pathway in recombinant Mycobacterium aurum carrying hsp60 promoter assessed as cell viability at 10 to 50 uM after 12 hrs by lacZ reporter assay relative to untreated control; assay type: functional, organism-based; method in brief: as §2
[16] = tested on: Mycolicibacterium aurum; experiment: Inhibition of type II fatty acid biosynthesis pathway in Mycobacterium aurum assessed as cell viability at 10 to 50 uM after 12 hrs by lacZ reporter assay relative to untreated control; assay type: functional, organism-based; method in brief: as §2

Structure (SMILES)	MIC [1] [µg/mL]	Ratio CC50/IC50 [2]	inhibition [3]	CC50 at 72 h [4] [µg/mL]	IC50 [5] [µg/mL]	inhibition [6]	MIC [7]	inhibition at 50 µM [3] [%]	inhibition at 25 µM [6] [%]	inhibition at 50 µM [8] [%]	inhibition at 75 µM [9] [%]	inhibition [10]	inhibition at 25 µM [11] [%]	inhibition [12]	inhibition at 10 µM [13] [%]	inhibition [14]	inhibition [15]	inhibition [16]
O=C(c1ccc(NC2CCCCC2)cc1)C1CC1c1ccc(Cl)cc1 (stereo unspecified)	10 (≈ 28.3 µM)	261.57	inactive	196 (≈ 554 µM)	0.75 (≈ 2.12 µM)	inactive	> 12.5 µg/mL											
CCCCCCCCNc1ccc(C(=O)C2CC2c2ccc(Cl)cc2)cc1 (stereo unspecified)	10 (≈ 26 µM)	100.53		214 (≈ 558 µM)	2.13 (≈ 5.55 µM)		> 12.5 µg/mL	23.9	30.2									
O=C(c1ccc(NCCO)cc1)C1CC1c1ccc(Cl)cc1 (stereo unspecified)	2 (≈ 6.33 µM)	508.33		305 (≈ 966 µM)	0.6 (≈ 1.9 µM)		> 12.5 µg/mL											
CC(C)CCCC(C)Nc1ccc(C(=O)C2CC2c2ccc(Cl)cc2)cc1 (stereo unspecified)							> 12.5 µg/mL	27.4	17.5									
CN(C)CCCNc1ccc(C(=O)/C=C/c2ccc(Cl)cc2)cc1	1.56 (≈ 4.55 µM)	9.25		5.92 (≈ 17.3 µM)	0.64 (≈ 1.87 µM)			88.1	83.4	88.7	99.6	Dose-dependent effect	85.4	inactive	18.8	inactive	Dose-dependent effect	Dose-dependent effect
O=C(c1ccc(N2CCCC2)cc1)C1CC1c1ccc(Cl)cc1 (stereo unspecified)	> 50	44.26		431 (≈ 1320 µM)	9.75 (≈ 29.9 µM)		12.5 µg/mL (≈ 38.4 µM)											
CCCCN(CCCC)c1ccc(C(=O)C2CC2c2ccc(Cl)cc2)cc1 (stereo unspecified)	10 (≈ 26 µM)	590.04		431 (≈ 1120 µM)	0.73 (≈ 1.9 µM)		12.5 µg/mL (≈ 32.6 µM)	37.5	41.5									
CN1CCN(c2ccc(C(=O)/C=C/c3ccc(Cl)cc3)cc2)CC1	50 (≈ 147 µM)	8.69		102 (≈ 301 µM)	11.8 (≈ 34.6 µM)		3.12 µg/mL (≈ 9.15 µM)	14.7	13.6									
CCCCCCCNc1ccc(C(=O)C2CC2c2ccc(OC)c(OC)c2)cc1 (stereo unspecified)	10 (≈ 25.3 µM)	121.67		273 (≈ 689 µM)	2.24 (≈ 5.66 µM)		> 12.5 µg/mL											
O=C(c1ccc(N2CCN(c3cccc(Cl)c3Cl)CC2)cc1)C1CC1c1ccc(Cl)cc1 (stereo unspecified)	50 (≈ 103 µM)	43.38		383 (≈ 788 µM)	8.82 (≈ 18.2 µM)		12.5 µg/mL (≈ 25.7 µM)	31.8	15.7									
CN(C)c1ccc(C(=O)C2CC2c2ccc(Cl)cc2)cc1 (stereo unspecified)	10 (≈ 33.4 µM)	240.4		344 (≈ 1150 µM)	1.43 (≈ 4.77 µM)		Insoluble											
O=C(c1ccc(NCCn2cncn2)cc1)C1CC1c1ccc(Cl)cc1 (stereo unspecified)	10 (≈ 27.3 µM)	11.7		39.9 (≈ 109 µM)	3.41 (≈ 9.3 µM)		12.5 µg/mL (≈ 34.1 µM)	30.1	17.9									
CCCCCCCCCCCCCCCCNc1ccc(C(=O)C2CC2c2ccc(Cl)cc2)cc1 (stereo unspecified)	50 (≈ 101 µM)	89.68		410 (≈ 826 µM)	4.57 (≈ 9.21 µM)		Insoluble	36.7	36									
CCCCCCCNc1ccc(C(=O)C2CC2c2ccc(Cl)cc2)cc1 (stereo unspecified)	0.3 (≈ 0.811 µM)	4975	inactive	398 (≈ 1080 µM)	0.08 (≈ 0.216 µM)	inactive	> 12.5 µg/mL											
O=C(c1ccc(NCCn2cnc3ccccc32)cc1)C1CC1c1ccc(Cl)cc1 (stereo unspecified)	2 (≈ 4.81 µM)	385.45		285 (≈ 686 µM)	0.74 (≈ 1.78 µM)		12.5 µg/mL (≈ 30.1 µM)	16.9	1.03									
